From ChEMBL document CHEMBL5376016, “Synthesis of novel rapanone derivatives via organocatalytic reductive C-alkylation: biological evaluation of antioxidant properties, in vivo zebrafish embryo toxicity, and docking studies” (RSC Med Chem, 2024) come the findings set out here.

Bounds are passed on as bounds.

By IC50 is commonly meant the concentration that gives 50% inhibition.

Series [1] can be described thus: Antioxidant activity assessed as ABTS radical scavenging activity after 6 mins by spectrophotometric analysis relative to control. Format: functional. Details: concentration or dose not given beside the values.
The nature of series [2]: Acute toxicity in zebrafish embryo assessed as hatching rate at 20 to 160 uM measured after 48 hrs post fertilization relative to control. Details: species or system Danio rerio. The conditions noted are these: in vivo, dose 20-160 µM. The method in brief: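 Controls were water and water with 0.5% DMSO. Incubation at 26.8 ± 1 °C, 20 embryos per well. Hatching scored over 0–96 hpf under an inverted microscope. Triplicate, three independent experiments; mean ± SD; ANOVA.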

Series [3] is described as follows: Antioxidant activity assessed as DPPH radical scavenging activity after 30 mins by spectrophotometric analysis relative to control. Set-up: concentration or dose not given beside the values. Format: functional. The method in brief: (§1)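 Ascorbic acid was the reference standard. For DPPH, 0.2 mM DPPH in methanol was kept in the dark, mixed with compound at 5–160 µM (DMSO stock), and incubated 30 min in the dark at room temperature, then A517 was read. %RSA = (Ac−As)/Ac×100. Triplicate runs; IC50 taken from the plot of % scavenging versus concentration.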
On the technique in general: The DPPH test is a chemical assay of radical scavenging.

Series [4] in a line: Antioxidant activity assessed as DPPH radical scavenging activity after 30 mins by spectrophotometric analysis. Format: functional. The method in brief: as §1
A short description of series [5]: Antioxidant activity assessed as ABTS radical scavenging activity after 6 mins by spectrophotometric analysis. Format: functional.
A short description of series [6]: Acute toxicity in zebrafish embryo assessed as morphological changes at upto 160 uM measured after 48 hrs post fertilization relative to control. Details: species or system Danio rerio. The conditions noted are these: in vivo. The method in brief:
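Wild-type Danio rerio embryos were exposed in milli-Q water with compound dissolved in DMSO (≤0.25 v/v final). Controls were milli-Q water and water with DMSO. Embryos were held at 26.8 ± 1 °C and scored by inverted microscope at 24–96 hpf, after exposure at 160 µM, for bent spine, yolk sac edema, pericardial edema, short tail and bent tail.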

The nature of series [7]: Acute toxicity in zebrafish embryo assessed as survival rate at 96 hrs post fertilization relative to control. Details: species or system Danio rerio; concentration or dose not given beside the values. The conditions noted are these: in vivo. The method in brief: (§2)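 Lethality endpoints were coagulation and absence of heartbeat, checked by inverted microscope. Survival was compared with untreated embryos across three independent experiments; mean ± SD, ANOVA.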

A short description of series [8]: Acute toxicity in zebrafish embryo assessed as survival rate at 160 uM measured after 96 hrs post fertilization relative to control. The conditions noted are these: in vivo. Details: species or system Danio rerio. The method in brief: as §2
The nature of series [9]: Acute toxicity in zebrafish embryo assessed as survival rate at 20 uM measured after 96 hrs post fertilization relative to control. Set-up: species or system Danio rerio. The conditions noted are these: in vivo. The method in brief: as §2

In the case of `CCCCCCCCCCCC1=C(O)C(=O)C(Cc2c(Cl)cccc2Cl)=C(O)C1=O`, the Activity in [1] was 52.1%; in series [2], 51.33%; in [3], 50.3%; in series [6], “Non-Toxic”. Further, the IC50 was 4.87 µM in [4] and 5.21 µM in series [5]. The survival at 96 h in series [7] (read-out: Survival) is more than 90%.
Regarding `CCCCCCCCCCCC1=C(O)C(=O)C(Cc2cccc([N+](=O)[O-])c2)=C(O)C1=O`, the Activity in series [1] is 52.1%; in [2] it was 51.33%; in series [3], 50.3%; in series [6] it was “Non-Toxic”. For the same compound, the figures for the 50% inhibitory concentration (IC50) in [4] and in series [5] were 4.8 µM and 5.36 µM, respectively. The survival at 96 h in series [7] (read-out: Survival) is more than 90%.
For the compound `CCCCCCCCCCCC1=C(O)C(=O)C(Cc2ccccc2Br)=C(O)C1=O`, the Activity in series [1] is 52.1%; in [2], 51.33%; in [3], 50.3%; in [6], “Non-Toxic”. In addition, the IC50 is 4.57 µM in series [4] and 5.54 µM in series [5]. The survival at 96 h in series [7] (read-out: Survival) was more than 90%.
Take `CCCCCCCCCCCC1=C(O)C(=O)C(Cc2ccc(Cl)cc2)=C(O)C1=O`: the Activity is 52.1% in series [1], 51.33% in series [2], 50.3% in series [3] and “Non-Toxic” in [6]. Further, the figures for the IC50 in series [4] and in series [5] were 4.93 µM and 4.99 µM, respectively. Moreover, the survival at 96 h in series [7] (read-out: Survival) was more than 90%.
Turning to `CCCCCCCCCCCC1=C(O)C(=O)C(CCCl)=C(O)C1=O`, the Activity in series [1] is 52.1%; in series [2], 51.33%; in series [3] it was 50.3%; in series [6] it was “Non-Toxic”. For the same compound, the IC50 in series [4] turned out to be 4.6 µM; in series [5], 4.41 µM. Also, the survival at 96 h in [7] (read-out: Survival) was more than 90%.
Regarding `CCCCCCCCCCCC1=C(O)C(=O)C(Cc2ccccc2[N+](=O)[O-])=C(O)C1=O`, the Activity was 52.1% in series [1], 51.33% in series [2], 50.3% in series [3] and “Non-Toxic” in series [6]. Besides, the half-maximal inhibitory concentration (IC50) in [4] turned out to be 4.76 µM; in [5], 5.34 µM. The survival at 96 h in [7] (read-out: Survival) was more than 90%.
On to `O=C1O[C@H]([C@@H](O)CO)C(O)=C1O` [ASCORBIC ACID], for which the Activity in [1] was found to be 91.1%; in [3] it was 90.2%. The half-maximal inhibitory concentration (IC50) in series [4] stood at 1.87 µM; in series [5] it was 1.42 µM.
`CCCCCCCCCCCC1=C(O)C(=O)C(Cc2ccc(C#N)cc2)=C(O)C1=O`: the Activity is 52.1% in [1], 51.33% in series [2], 50.3% in [3] and “Non-Toxic” in [6]. The IC50 stood at 4.58 µM in [4] and 5.15 µM in series [5]. Also, the survival at 96 h in series [7] (read-out: Survival) was more than 90%.
As for `CCCCCCCCCCCC1=C(O)C(=O)C(CC)=C(O)C1=O`, the survival at 96 h, 160 µM in series [8] was 70%. In addition, the survival at 96 h, 20 µM in series [9] was determined as 52%. In addition, the Activity is 80.2% in [1], 75.66% in series [2], 80% in [3] and “Non-Toxic” in [6]. The IC50 in [4] is 2.61 µM; in [5] it was 2.44 µM. Moreover, the survival at 96 h in series [7] (read-out: Activity) was determined as 70%.
Turning to `CCCCCCCCCCCC1=C(O)C(=O)C(Cc2ccc([N+](=O)[O-])cc2)=C(O)C1=O`, the Activity was 52.1% in series [1], 51.33% in series [2], 50.3% in [3] and “Non-Toxic” in series [6]. Also, the figures for the concentration for half-maximal inhibition (IC50) in series [4] and in series [5] were 4.9 µM and 5.25 µM, respectively. The survival at 96 h in series [7] (read-out: Survival) was more than 90%.
Regarding `CCCCCCCCCCCC1=C(O)C(=O)C(CC(C)C)=C(O)C1=O`, the survival at 96 h, 160 µM in series [8] worked out at 70%. The survival at 96 h, 20 µM in [9] worked out at 52%. Further, the Activity in series [1] was 80.2%; in series [2], 75.66%; in [3], 80%; in series [6], “Non-Toxic”. The IC50 in series [4] stood at 2.48 µM. The survival at 96 h in [7] (read-out: Activity) amounted to 70%.
`CCCCCCCCCCCC1=C(O)C(=O)C(Cc2c(OC)cc(OC)cc2OC)=C(O)C1=O`: in series [8], the survival at 96 h, 160 µM was determined as 70%. For the same compound, the survival at 96 h, 20 µM in series [9] was 52%. Also, the Activity in series [1] was 80.2%; in [2] it was 75.66%; in [3], 71.1%; in series [6], “Non-Toxic”. For the same compound, the figures for the half-inhibitory concentration (IC50) in series [4] and in series [5] were 3.07 µM and 2.6 µM, respectively. In [7] (read-out: Activity), the survival at 96 h turned out to be 70%.
On to `CCCCCCCCCCCC1=C(O)C(=O)C(Cc2ccc(F)cc2)=C(O)C1=O`, for which the Activity in series [1] is 52.1%; in series [2], 51.33%; in series [3] it was 50.3%; in series [6] it was “Non-Toxic”. Further, the IC50 in series [4] was determined as 4.65 µM; in series [5] it was 5.22 µM. In series [7] (read-out: Survival), the survival at 96 h was more than 90%.
With `CCCCCCCCCCCC1=C(O)C(=O)C(Cc2ccc(Cl)cc2Cl)=C(O)C1=O`, the Activity in [1] was 52.1%; in [2], 51.33%; in series [3], 50.3%; in series [6] it was “Non-Toxic”. The half-maximal inhibitory concentration (IC50) in series [4] was 4.74 µM; in series [5] it was 4.43 µM. For the same compound, the survival at 96 h in series [7] (read-out: Survival) was more than 90%.
`CCCCCCCCCCCC1=C(O)C(=O)C(Cc2ccc(Cl)c(Cl)c2)=C(O)C1=O`: the Activity in series [1] was 52.1%; in series [2] it was 51.33%; in series [3] it was 50.3%; in [6] it was “Non-Toxic”. Further, the concentration for half-maximal inhibition (IC50) in series [4] came out at 4.87 µM; in series [5], 5.09 µM. Further, in [7] (read-out: Survival), the survival at 96 h is more than 90%.
Regarding `CCCCCCCCCCCC1=C(O)C(=O)C(Cc2cc(Cl)ccc2Cl)=C(O)C1=O`, the Activity in series [1] was 52.1%; in series [2], 51.33%; in series [3] it was 50.3%; in series [6] it was “Non-Toxic”. Moreover, the values for the concentration for half-maximal inhibition (IC50) in [4] and in series [5] were 4.69 µM and 5.32 µM, respectively. Further, the survival at 96 h in series [7] (read-out: Survival) was more than 90%.
For `C#Cc1ccccc1CC1=C(O)C(=O)C(CCCCCCCCCCC)=C(O)C1=O`, the Activity in series [1] was 52.1%; in series [2], 51.33%; in [3], 50.3%; in [6], “Non-Toxic”. For the same compound, the IC50 in series [4] was determined as 4.94 µM; in [5] it was 4.96 µM. In addition, in [7] (read-out: Survival), the survival at 96 h was more than 90%.
For the compound `CCCCCCCCCCCC1=C(O)C(=O)C(Cc2ccccc2F)=C(O)C1=O`, the Activity was 52.1% in [1], 51.33% in series [2], 50.3% in series [3] and “Non-Toxic” in series [6]. In addition, the IC50 in series [4] turned out to be 4.62 µM; in series [5], 5.44 µM. Moreover, in series [7] (read-out: Survival), the survival at 96 h is more than 90%.
As for `CCCCCCCCCCCC1=C(O)C(=O)C(Cc2ccccc2C#N)=C(O)C1=O`, the Activity is 52.1% in [1], 51.33% in series [2], 50.3% in [3] and “Non-Toxic” in series [6]. For the same compound, the results for the half-inhibitory concentration (IC50) in series [4] and in [5] were 4.43 µM and 5.01 µM, respectively. Besides, the survival at 96 h in series [7] (read-out: Survival) was more than 90%.
Take `CCCCCCCCCCCC1=C(O)C(=O)C(Cc2ccc(Br)cc2)=C(O)C1=O`: the Activity in [1] is 52.1%; in [2], 51.33%; in series [3] it was 50.3%; in series [6], “Non-Toxic”. For the same compound, the half-maximal inhibitory concentration (IC50) was 4.59 µM in series [4] and 5.14 µM in series [5]. The survival at 96 h in series [7] (read-out: Survival) is more than 90%.
